# Screens from PubChem BioAssay.
# Most compounds without a hit are left out; they make up all but 5.4% or so of the library.
# CSC inhib: cancer stem cell viability inhibitors, primary screen, luminescence; 300,000 compounds, 1.1% hits; cancer stem cell-like cells viability; inhibition, % at 7.5 µM; in the data active means inhibition above about 75%; tested in HMLE shEcad cells
# T cruzi inh: inhibitors of intracellular T. cruzi growth, primary screen, luminescence, NIH3T3 host cells; inhibition, % (no concentration beside the values); T. cruzi beta-gal in NIH3T3, 90 h; 300,000 compounds, 1.4% hits; AID 1885, 2009;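 active means mean inhibition across valid replicates above about 55%, limit read from the data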;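 further: signal also drops with host cell toxicity which is not excluded here; 0% = plate median of DMSO wells and 100% = zero luminescence signal; higher percent means less beta-gal luminescence so fewer parasites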
#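 Material: NIH/3T3 host cells with β-galactosidase reporter T. cruzi; Input: 5,000 host fibroblasts per well; Medium: DMEM, 2% fetal bovine serum; Compound: 50 nL DMSO compound solution per well; Schedule: 3 h host attachment, then at least 90 h co-culture; Detection: luminescent β-galactosidase signal after 60 min lysis.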
# SKKanGAS inh: S. pyogenes SKKanGAS growth inhibitors in kanamycin, primary screen, streptokinase expression inhibitor project, SKKanGAS strain, BacTiter-Glo luminescence. 6 h. 300,000 compounds, 1.3% hits. inhibition, % at 7.5 µM;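 active means mean replicate score, as percent of positive control median, at least 50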;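 further: strain carries kanamycin resistance gene driven by streptokinase promoter and grows in 40 µg/ml kanamycin; loss of luminescence reflects streptokinase promoter inhibition or plain growth inhibition; 0% = median of DMSO wells and 100% = positive control at its reference dose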
# aSyn UTR inh: MLPCN primary screen, SNCA 5' untranslated region | 300,000 compounds, 0.82% hits | AID 1813, 2009 | inhibition, % (tested at 7.5 µM) | alpha-synuclein 5'UTR reporter, inhibitor activity; in the data active means inhibition above about 60%;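 further: H4 neuroglioblastoma cells stably carrying SNCA 5'UTR luciferase fusion; 0% = DMSO wells and 100% = positive control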
# Mdm2-MdmX inh: inhibitors of human Mdm2-MdmX association, primary screen, cell-based, luminescence, split luciferase, SaOS-2, uHTS | Protein Mdm4 (Homo sapiens) + E3 ubiquitin-protein ligase Mdm2 (Homo sapiens), … | SaOS-2 split-luciferase Mdm2/MdmX complementation | inhibition, % at 8 µM | 330,000 compounds, 3% hits | AID 485346, 2010;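 active means inhibition of at least 50% at 8 µM in the primary screen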
# Target sequence (O15151 whole entry, looked up): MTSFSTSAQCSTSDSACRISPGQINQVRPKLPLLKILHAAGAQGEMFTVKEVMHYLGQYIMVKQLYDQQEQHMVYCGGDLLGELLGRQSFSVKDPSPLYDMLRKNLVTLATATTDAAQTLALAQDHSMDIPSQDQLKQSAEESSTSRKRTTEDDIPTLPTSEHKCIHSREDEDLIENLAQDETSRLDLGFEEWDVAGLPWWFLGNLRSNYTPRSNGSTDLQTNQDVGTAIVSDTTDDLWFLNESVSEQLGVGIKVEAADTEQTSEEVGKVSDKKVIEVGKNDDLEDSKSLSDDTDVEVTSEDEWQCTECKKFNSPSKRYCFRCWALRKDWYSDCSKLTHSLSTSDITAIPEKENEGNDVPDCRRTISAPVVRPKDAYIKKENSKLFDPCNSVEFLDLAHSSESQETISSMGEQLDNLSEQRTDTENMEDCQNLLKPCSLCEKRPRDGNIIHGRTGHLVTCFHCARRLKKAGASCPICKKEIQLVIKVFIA
# Target sequence (Q00987 whole entry, looked up): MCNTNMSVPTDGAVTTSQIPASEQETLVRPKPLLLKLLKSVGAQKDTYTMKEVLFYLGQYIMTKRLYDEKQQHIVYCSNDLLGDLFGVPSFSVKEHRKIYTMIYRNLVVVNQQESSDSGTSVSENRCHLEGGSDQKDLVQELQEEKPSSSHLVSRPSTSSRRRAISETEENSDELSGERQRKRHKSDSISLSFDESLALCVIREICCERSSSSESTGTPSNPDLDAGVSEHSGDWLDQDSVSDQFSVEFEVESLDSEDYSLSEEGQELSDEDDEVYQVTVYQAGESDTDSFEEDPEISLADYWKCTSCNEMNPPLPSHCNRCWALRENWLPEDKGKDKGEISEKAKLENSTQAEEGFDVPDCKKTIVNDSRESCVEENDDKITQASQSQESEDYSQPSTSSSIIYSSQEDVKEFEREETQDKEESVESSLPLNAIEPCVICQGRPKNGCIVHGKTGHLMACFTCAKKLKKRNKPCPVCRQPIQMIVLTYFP
# Mdm2-MdmX conf: Mdm2-MdmX complex disruptors, retested hits, confirmation, luminescence, single concentration. AID 489028, 2010. inhibition, % at 8 µM. 10,000 compounds, 55% hits. shares compounds with Mdm2-MdmX inh. Mdm2-MdmX binding, luminescent assay; in the data active means inhibition above about 40%
# FLuc counter: full-length luciferase signal inhibition, confirmation, counter-screen for Mdm2/MdmX interaction inhibitor project, cell-based, single concentration, SaOS-2; SaOS-2 full-length luciferase counterscreen, luminescence; inhibition, % at 8 µM; 6,200 compounds, 77% hits; shares compounds with Mdm2-MdmX inh;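 active means mean inhibition at 8 µM reaching about 37%, which flags the compound as non-specific, limit read from the data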;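 further: p53-null SaOS-2 cells with luciferase driven by a doxycycline-inducible promoter; compound on cells about two nights before reading with doxycycline added after day one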
# An asterisk follows results filed as active; x = no result given.
SMILES,CSC inhib,T cruzi inh,SKKanGAS inh,aSyn UTR inh,Mdm2-MdmX inh,Mdm2-MdmX conf,others
Nc1nc(N)nc(-c2ccc(Cl)c(Cl)c2)n1,0,x,x,x,50*,35,
COc1ccc(-c2c/c(=N\c3nc(-c4ccccc4)c(C)s3)c3ccccc3o2)cc1O,80*,-10,59*,75*,84*,57*,FLuc counter=95*
CCCCc1nc(SCC(=O)N2CCCC2)c2c(=O)n(C)c(=O)n(C)c2n1,-21,15,1,19,-1,x,
O=C(Cc1ccc(Cl)cc1)SCc1ccccc1,5,x,x,x,6,x,
Cc1cc(C)n(C(=O)/C(C#N)=N\Nc2ccccc2[N+](=O)[O-])n1,-9,-8,-7,-9,13,x,
CCCOc1ccc(/C=N/Nc2cccc([N+](=O)[O-])c2)c(O)c1,113*,42,-1,-164,77*,-13,
CSCCC(NC(=O)c1ccccc1)C(=O)NCCCSc1ccccc1 (stereo unspecified),5,x,x,x,18,x,
O=C(NCCOc1ccccc1Cl)c1cccc2c1C(=O)c1ccc(Cl)cc1S2(=O)=O,20,x,x,x,59*,-3,
COC(=O)c1ccc(OCC2c3cc(OC)c(OC)cc3CCN2C(C)=O)cc1 (stereo unspecified),-1,-1,-5,38,-1,x,
CCCCCCCCCCCCCCCCn1cc[n+](C)c1,79*,67*,114*,141*,93*,91*,FLuc counter=4
COc1ccc2nc(C)cc(N3CCN(S(=O)(=O)c4ccccc4F)CC3)c2c1,-9,x,x,x,1,x,
COc1ccc(COc2cc(-c3cccc(OC)c3)nc3ccc(NC(=O)c4cccnc4)cc23)cc1,38,38,44,-9,63*,55*,FLuc counter=69*
COc1ccc(-n2nnnc2S(=O)(=O)CC(=O)N2CCCCC2)cc1,39,x,x,x,97*,96*,FLuc counter=14
COc1ccccc1/C=C/C(=O)NCC(=O)N/N=C/c1ccc(C)o1,-8,7,3,-1,14,x,
O=C1C(Cl)=C(Nc2cccc(O)c2)C(=O)N1Cc1ccccc1,-4,-60,18,-69,52*,21,
O=C(NC12CC3CC(CC(C3)C1)C2)C1CCCN1C(=O)Nc1ccccc1 (stereo unspecified),x,-3,-2,-9,-11,x,
CCOC(=O)c1sc2nc(C)nc(N3CCN(S(=O)(=O)c4ccccc4)CC3)c2c1C,23,x,x,x,4,x,
O=c1c2c(-c3ccccc3)csc2ncn1/N=C/c1cccc([N+](=O)[O-])c1O,12,6,3,-8,21,x,
C/C(=C\c1ccccc1)C(=O)c1c(C)cc(C)[nH]c1=O,x,-22,0,0,58*,-4,
O=[N+]([O-])c1cc(Cl)cc(/C=N/Nc2nc3ccccc3s2)c1O,47,-2,82*,-78,80*,-1,
O=C(CCl)c1ccc2c(c1)CCN2C(=O)C1CC1,51,19,-16,-94,80*,39,FLuc counter=27
COc1cccc(C#Cc2c(C=O)n(C)c3ccccc23)c1,-28,x,x,x,66*,40,FLuc counter=70*
COc1ccc(C(=O)/C=C/c2cn(CC(O)CN3CCN(C)CC3)c3ccccc23)cc1OC (stereo unspecified),9,22,6,-62,50*,25,
O=C(COC(=O)CN1C(=O)C2CCCCC2C1=O)Nc1cc(F)ccc1F (stereo unspecified),x,x,x,x,14,x,
COc1ccc(C(=O)c2ccc3oc(-c4ccc(OC)cc4)c(C#CCCO)c3c2)cc1,0,39,0,12,36,x,
